According to PMC9632315 (The Oncologist, 2022):
Values joined by “and” are separate entries in the source; they are usually repeats but may differ in a detail not shown here. Identical values can stand only once.

Assays:
[1] = Epacadostat plasma pharmacokinetics, noncompartmental analysis; type: in vivo, human; conditions: steady state cycle 1/day 8; for AUC / half-life / Tmax: human, plasma, oral; for AUC: AUC0-τ; for half-life: t ½; for Tmax: t max, median (range)
Method in brief: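 Test compound 100 mg oral bid (B, C); pembrolizumab 200 mg IV q3w. A: oxaliplatin 85, leucovorin 400, 5-FU 400 mg/m2 bolus then 1200 mg/m2 per day over 46 h; days 1, 15, 28-day cycles. B: nab-paclitaxel 125, gemcitabine 1000 mg/m2; days 1, 8, 15, 28-day cycles. C: paclitaxel 200 mg/m2, carboplatin AUC 6; day 1, 21-day cycles.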

[2] = test system: plasma kynurenine production; conditions: cited from earlier work
IDO1 = conditions: patients with advanced solid tumors; cited from earlier work
[3] = stated without reference; cited from earlier work
advanced melanoma = conditions: patients with advanced melanoma; median follow-up of 12.4 months; cited from earlier work
[4] = group A, mFOLFOX6, individual value (n ≤ 2)
[5] = group C, paclitaxel and carboplatin, individual values (n ≤ 2)
[6] = group D, pemetrexed and platinum agent, individual value (n ≤ 2)
[7] = group G, 5-FU and platinum agent, individual values (n ≤ 2)
[8] = 100 mg twice daily, group B, nab-paclitaxel and gemcitabine, individual value (n ≤ 2)

For `NS(=O)(=O)NCCNc1nonc1C(=NO)Nc1ccc(F)c(Br)c1` [Epacadostat], which CLss/F [1, 4] is on record?
The CLss/F was 81.7 L/h.

And the CLss/F ([1]; group B, nab-paclitaxel and gemcitabine, individual value (n ≤ 2))?
Its CLss/F is 82.6 L/h.

What about the AUC0-τ [1, 5] of the same compound?
Its AUC0-τ is 2440 nM·h.

What about the CLss/F [1, 5] of the same compound?
The CLss/F was 70.4 L/h and 93.5 L/h.

What about the “t ½” value [1, 5] of the same compound?
The value was 2.62 h and 1.07 h.

What about the AUC0-τ [1, 6] of the same compound?
Its AUC0-τ is 1810 nM·h.

What about the CLss/F [1, 6] of the same compound?
The CLss/F was 126 L/h.

And the AUC0-τ [1, 7]?
Its AUC0-τ is 2810 nM·h.

And the CLss/F [1, 7]?
The CLss/F was 76.8 L/h and 81.3 L/h.

What about the “t ½” value [1, 7] of the same compound?
Its value is 1.30 h.

What about the AUC [1, 8] of the same compound?
The AUC was 2760 nM·h.

What about the AUC ([1]; 100 mg twice daily, group C, paclitaxel and carboplatin, individual values (n ≤ 2)) of the same compound?
The AUC was 3240 nM·h.

And the half-life [1, 8]?
The half-life was 1.42 h.

And the AUC [1, 4]?
The AUC was 2790 nM·h.

What about the AUC [1, 7] of the same compound?
The AUC was 2970 nM·h.

What about the Tmax ([1]; group A, mFOLFOX6, N=6) of the same compound?
The Tmax was 2.9 h.

What about the Tmax ([1]; group F, gemcitabine and platinum agent, N=7) of the same compound?
Its Tmax is 2.1 h.

And the Tmax ([1]; group G, 5-FU and platinum agent, N=8)?
Its Tmax is 3.1 h.

What about the half-life [1, 4] of the same compound?
Its half-life is 1.78 h.

And the half-life [1, 6]?
The half-life was 1.3 h.

And the half-life [1, 7]?
The half-life was 1.35 h.

What about the maximally tolerated dose [2] of the same compound?
The maximally tolerated dose was 600 mg BID.

What about the “epacadostat dose required for suppression of plasma kynurenine production” value ([2]; in combination with pembrolizumab, retrospective analysis) of the same compound?
The value was 600 mg BID.

And the “metabolism of tryptophan to kynurenine, whole blood assays” value (IDO1)?
Its value is “effectively inhibits”.

What about the “percentage decrease in kynurenine levels from baseline to day 15” value (IDO1) of the same compound?
The value was “dose dependent”.

What about the clearance mechanism [3] of the same compound?
Its clearance mechanism is “cleared predominantly by hepatic glucuronidation”.

For `Nc1nc2[nH]cc(CCc3ccc(C(=O)N[C@@H](CCC(=O)O)C(=O)O)cc3)c2c(=O)[nH]1` [pemetrexed, Pemetrexed, reference compound], which clearance mechanism [3] is on record?
The clearance mechanism was “cleared by renal excretion”.

With “placebo plus pembrolizumab: ECHO-301/KEYNOTE-252 control arm: placebo plus the PD-1 inhibitor pembrolizumab” as the compound, how does the “OS (median)” value (advanced melanoma) read?
Its value is “not reached”.
